Test system: HEK-293T
Experiment: Multiplex assay against HEK293T;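 on Population Tubulin-Different-Phenotype (%): share of the cells with healthy nuclei that show this phenotype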
Format: toxicity, cell-based
Settings: human
Outline: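 Per cents of healthy-nucleus cells form the tubulin, mitochondrial-mass and membrane-permeability phenotype values. Live cells were stained at seeding with Hoechst33342, BioTracker Green Microtubule Cytoskeleton Dye, MitoTracker Red and Annexin V Alexa Fluor 680. After compound addition they were imaged on a CQ1 microscope at 37°C and 5% CO2, and CellPathfinder machine-learning gating split them into Hoechst high-intensity objects or normal cells, normal cells into healthy, pyknosed or fragmented nuclei, and pyknosed cells into mitotic or apoptotic.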

[1] = 12 h, 1 µM, compound concentration 1 uM, replicate 1
[2] = 12 h, 1 µM, compound concentration 1 uM, replicate 2
[3] = 12 h, 10 µM, compound concentration 10 uM, replicate 1
[4] = 12 h, 10 µM, compound concentration 10 uM, replicate 2
[5] = 24 h, 1 µM, compound concentration 1 uM, replicate 1
[6] = 24 h, 1 µM, compound concentration 1 uM, replicate 2
[7] = 24 h, 10 µM, compound concentration 10 uM, replicate 1
[8] = 24 h, 10 µM, compound concentration 10 uM, replicate 2

## O=C(Nc1cccnn1)N1CCC(=Cc2cccc(Oc3ccc(C(F)(F)F)cn3)c2)CC1
[1]
  Population Apoptotic (%): 22%
  Population Fragmented Nuclei (%): 20%
  Population Healthy Nuclei (%): 46%
  Population Hoechst High Intensity Objects (%): 16%
  Population Membrane Permeable-Phenotype (%): 10%
  Population Mitochondria Different-Phenotype (%): 17%
  Population Mitotic Cells (%): 77%
  Population Normal (%): 83%
  Population Pyknosed Nuclei (%): 33%
  Population Tubulin-Different-Phenotype (%): 29%
  Total Cell Count: 578
[2]
  Population Apoptotic (%): 17%
  Population Fragmented Nuclei (%): 5%
  Population Healthy Nuclei (%): 83%
  Population Hoechst High Intensity Objects (%): 9%
  Population Membrane Permeable-Phenotype (%): 7%
  Population Mitochondria Different-Phenotype (%): 30%
  Population Mitotic Cells (%): 82%
  Population Normal (%): 90%
  Population Pyknosed Nuclei (%): 11%
  Population Tubulin-Different-Phenotype (%): 62%
  Total Cell Count: 1415
[3]
  Population Apoptotic (%): 30%
  Population Fragmented Nuclei (%): 13%
  Population Healthy Nuclei (%): 67%
  Population Hoechst High Intensity Objects (%): 9%
  Population Membrane Permeable-Phenotype (%): 3%
  Population Mitochondria Different-Phenotype (%): 4%
  Population Mitotic Cells (%): 69%
  Population Normal (%): 90%
  Population Pyknosed Nuclei (%): 18%
  Population Tubulin-Different-Phenotype (%): 5%
  Total Cell Count: 619
[4]
  Population Apoptotic (%): 8%
  Population Fragmented Nuclei (%): 7%
  Population Healthy Nuclei (%): 88%
  Population Hoechst High Intensity Objects (%): 1%
  Population Membrane Permeable-Phenotype (%): 1%
  Population Mitochondria Different-Phenotype (%): 12%
  Population Mitotic Cells (%): 91%
  Population Normal (%): 98%
  Population Pyknosed Nuclei (%): 4%
  Population Tubulin-Different-Phenotype (%): 6%
  Total Cell Count: 1821
[5]
  Population Apoptotic (%): 31%
  Population Fragmented Nuclei (%): 16%
  Population Healthy Nuclei (%): 56%
  Population Hoechst High Intensity Objects (%): 15%
  Population Membrane Permeable-Phenotype (%): 12%
  Population Mitochondria Different-Phenotype (%): 19%
  Population Mitotic Cells (%): 68%
  Population Normal (%): 84%
  Population Pyknosed Nuclei (%): 27%
  Population Tubulin-Different-Phenotype (%): 54%
  Total Cell Count: 519
[6]
  Population Apoptotic (%): 8%
  Population Fragmented Nuclei (%): 6%
  Population Healthy Nuclei (%): 83%
  Population Hoechst High Intensity Objects (%): 10%
  Population Membrane Permeable-Phenotype (%): 10%
  Population Mitochondria Different-Phenotype (%): 30%
  Population Mitotic Cells (%): 91%
  Population Normal (%): 89%
  Population Pyknosed Nuclei (%): 10%
  Population Tubulin-Different-Phenotype (%): 82%
  Total Cell Count: 1537
[7]
  Population Apoptotic (%): 17%
  Population Fragmented Nuclei (%): 9%
  Population Healthy Nuclei (%): 83%
  Population Hoechst High Intensity Objects (%): 4%
  Population Membrane Permeable-Phenotype (%): 8%
  Population Mitochondria Different-Phenotype (%): 2%
  Population Mitotic Cells (%): 82%
  Population Normal (%): 95%
  Population Pyknosed Nuclei (%): 7%
  Population Tubulin-Different-Phenotype (%): 5%
  Total Cell Count: 783
[8]
  Population Apoptotic (%): 2%
  Population Fragmented Nuclei (%): 22%
  Population Healthy Nuclei (%): 74%
  Population Hoechst High Intensity Objects (%): 3%
  Population Membrane Permeable-Phenotype (%): 3%
  Population Mitotic Cells (%): 97%
  Population Normal (%): 96%
  Population Pyknosed Nuclei (%): 2%
  Population Tubulin-Different-Phenotype (%): 8%
  Total Cell Count: 3029

Source: ChEMBL document CHEMBL4689842, “EUbOPEN Chemogenomics Library wave 1” (2021)
